Active and inactive are the calls of the source. No cut-off for these calls is given here.

Experiment [1] concerns the target DNA polymerase I, thermostable (Thermus aquaticus) (UniProt P19821). The experiment is described as follows: Inhibition of Taq polymerase at 10 uM (Slight inhibition). The method in brief: (§1)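 Compound at final 10 µM in a PCR mix: pCI-neo vector template, forward/reverse primers, Tris-HCl pH 8.8 buffer, 2.5 mM MgCl2, 200 µM each dNTP, 1.25 U thermostable polymerase. Run 30 cycles (94/55/72 °C). Products separated on 2% agarose with ethidium bromide and compared to a no-drug water control (~1 kb product); inhibition graded semiquantitatively.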

The subject of experiment [2] is A2780. The experiment is described as follows: Concentration required to inhibit A2780-cell growth by 50%. Type of experiment: functional, cell-based. To be noted: Homo sapiens. The method in brief: (§2)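 Human ovarian carcinoma cells grown as monolayers in DMEM with 10% FBS, 2 mM glutamine and 0.5 µg/mL hydrocortisone under 6% CO2. 3000–6000 cells per well, attached overnight. Salts dissolved in water, added in quadruplicate at final 0.05, 0.25, 1, 5 and 25 µM for 96 h. Cells fixed with TCA and stained with SRB, absorbance read at 540 nm. IC50 taken from mean absorbance as % of untreated control.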

For experiment [3], the target named is DNA polymerase I, thermostable (Thermus aquaticus) (UniProt P19821). The experiment is described as follows: Inhibition of Taq polymerase at 50 uM (Total inhibition). An outline of the steps:
(§3)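 Compound at final 50 µM in PCR with pCI-neo template and primers, Tris-HCl pH 8.8 buffer, 2.5 mM MgCl2, 200 µM each dNTP, 1.25 U thermostable polymerase. Run 30 cycles of 94 °C 1 min, 55 °C 1 min, 72 °C 2.5 min. Agarose/ethidium bromide read-out against a water no-drug control, scored semiquantitatively.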

The subject of experiment [4] is SK-OV-3. The experiment is described as follows: Concentration required to inhibit SKOV-3-cell growth by 50%. In kind it is functional, cell-based. The settings on record: Homo sapiens. An outline of the steps:
as §2

Experiment [5] relates to CH1. The experiment is described as follows: Concentration required to inhibit CH1-cell growth by 50%. To be noted: Homo sapiens. Type of experiment: functional, cell-based. An outline of the steps:
as §2

Experiment [6] addresses T1, Telomerase reverse transcriptase (Homo sapiens, UniProt O14746). The experiment is described as follows: Inhibition of telomerase activity. The method in brief:
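Modified cell-free TRAP using CHAPS lysate of exponentially growing A2780 cells. Protein (0.04 µg) incubated with TS primer, 50 µM dNTPs and [α-32P]dCTP in TRAP buffer (pH 8.3) ± compound at 1–50 µM for 20 min at 25 °C. Telomerase heat-killed at 80 °C, then 31-cycle PCR with CX primer and Taq. Products read by denaturing gel/phosphorimaging or TCA filter scintillation counting. IC50 taken relative to controls.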

In experiment [7] the target is T1, Telomerase reverse transcriptase. The experiment is described as follows: Concentration required to inhibit telomerase activity. The method in brief: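 Cell-free modified TRAP assay. Enzyme source is a CHAPS lysate of exponentially growing A2780 ovarian carcinoma cells, which was clarified and stored at -80 °C. Protein (0.04 μg) was incubated with TS primer, dNTPs and [α-32P]dCTP in TRAP buffer (pH 8.3) ± agent at 1, 5, 10, 20 and 50 μM for 20 min at 25 °C. Telomerase was then heat-inactivated at 80 °C, followed by 31-cycle PCR with CX primer. Products were quantified by gel phosphorimaging or by TCA-precipitated filter scintillation counting. IC50 is relative to controls.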

The target of experiment [8] is DNA polymerase I, thermostable (Thermus aquaticus) (UniProt P19821). The experiment is described as follows: Inhibition of Taq polymerase at 10 uM (Significant inhibition). An outline of the steps: as §1
The target is the same in experiment [9]. The experiment is described as follows: Inhibition of Taq polymerase at 50 uM (No inhibition). An outline of the steps:
as §3

Experiment [10] has the same target. The experiment is described as follows: Inhibition of Taq polymerase at 10 uM (No inhibition). The method in brief:
as §1

DNA polymerase I, thermostable (Thermus aquaticus), sequence (P19821 whole entry): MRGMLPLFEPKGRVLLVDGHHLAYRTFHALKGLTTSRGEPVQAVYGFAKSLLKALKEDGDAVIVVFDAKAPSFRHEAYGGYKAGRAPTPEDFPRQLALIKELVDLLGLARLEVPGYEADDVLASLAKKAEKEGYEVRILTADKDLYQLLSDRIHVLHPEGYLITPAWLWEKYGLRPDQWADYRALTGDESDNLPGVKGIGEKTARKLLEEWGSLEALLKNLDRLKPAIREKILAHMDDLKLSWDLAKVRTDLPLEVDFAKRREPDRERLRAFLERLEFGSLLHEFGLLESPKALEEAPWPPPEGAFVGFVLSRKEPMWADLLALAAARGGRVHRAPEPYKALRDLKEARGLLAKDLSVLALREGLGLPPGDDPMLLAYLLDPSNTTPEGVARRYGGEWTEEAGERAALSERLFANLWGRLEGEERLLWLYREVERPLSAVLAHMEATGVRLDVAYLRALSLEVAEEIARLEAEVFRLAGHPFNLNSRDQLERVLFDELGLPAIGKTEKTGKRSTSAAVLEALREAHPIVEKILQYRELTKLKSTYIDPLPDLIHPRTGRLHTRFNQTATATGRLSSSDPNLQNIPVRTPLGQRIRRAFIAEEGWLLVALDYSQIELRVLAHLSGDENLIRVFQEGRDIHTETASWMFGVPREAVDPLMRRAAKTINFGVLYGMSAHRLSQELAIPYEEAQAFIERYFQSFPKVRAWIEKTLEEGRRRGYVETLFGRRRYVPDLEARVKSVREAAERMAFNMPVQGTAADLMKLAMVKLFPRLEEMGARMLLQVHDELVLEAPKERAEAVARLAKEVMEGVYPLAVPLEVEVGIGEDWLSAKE
T1 sequence (O14746 whole entry): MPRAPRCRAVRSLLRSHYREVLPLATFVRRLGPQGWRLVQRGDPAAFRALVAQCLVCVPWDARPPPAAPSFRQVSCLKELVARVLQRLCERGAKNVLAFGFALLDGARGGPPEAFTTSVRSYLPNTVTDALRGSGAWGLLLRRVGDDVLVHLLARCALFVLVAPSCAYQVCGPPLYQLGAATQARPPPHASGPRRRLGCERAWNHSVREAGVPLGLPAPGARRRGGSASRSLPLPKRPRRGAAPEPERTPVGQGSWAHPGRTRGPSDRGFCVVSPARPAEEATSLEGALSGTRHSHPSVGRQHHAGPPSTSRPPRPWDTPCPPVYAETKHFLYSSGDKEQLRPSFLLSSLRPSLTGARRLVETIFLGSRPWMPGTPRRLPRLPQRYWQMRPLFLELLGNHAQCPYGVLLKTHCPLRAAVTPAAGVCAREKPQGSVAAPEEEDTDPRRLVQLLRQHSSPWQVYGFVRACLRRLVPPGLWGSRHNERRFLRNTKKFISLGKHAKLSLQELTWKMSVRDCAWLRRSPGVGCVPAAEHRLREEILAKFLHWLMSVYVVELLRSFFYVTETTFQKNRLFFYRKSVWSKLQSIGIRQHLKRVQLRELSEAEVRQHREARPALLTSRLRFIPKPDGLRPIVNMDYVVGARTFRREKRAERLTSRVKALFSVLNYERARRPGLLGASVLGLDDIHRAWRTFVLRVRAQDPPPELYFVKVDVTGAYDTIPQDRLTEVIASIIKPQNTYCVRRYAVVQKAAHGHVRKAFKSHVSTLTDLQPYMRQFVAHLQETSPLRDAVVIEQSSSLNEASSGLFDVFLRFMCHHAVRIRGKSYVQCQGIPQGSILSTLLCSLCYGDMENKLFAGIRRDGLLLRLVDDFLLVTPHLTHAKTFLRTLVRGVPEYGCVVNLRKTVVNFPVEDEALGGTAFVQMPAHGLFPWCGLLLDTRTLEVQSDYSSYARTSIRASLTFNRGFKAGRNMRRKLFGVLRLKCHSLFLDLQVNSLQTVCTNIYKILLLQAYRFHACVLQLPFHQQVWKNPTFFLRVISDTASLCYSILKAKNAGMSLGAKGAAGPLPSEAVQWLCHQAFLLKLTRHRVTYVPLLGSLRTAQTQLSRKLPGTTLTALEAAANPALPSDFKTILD

Usually IC50 stands for the concentration that inhibits the measured activity by half. High values mean weaker potency, low ones greater potency. On to `CN(C)CCC(=O)Nc1ccc(NC(=O)CCN(C)C)c2c1C(=O)c1ccccc1C2=O`, for which the inhibition entry in experiment [1] and in [3] was “Weak inhibition” throughout. Besides, the IC50 in experiment [2] is 16 nM; in experiment [4] it was 360 nM; in experiment [5], 40 nM.

For the molecule `C[N+](C)(C)CCC(=O)Nc1ccc(NC(=O)CC[N+](C)(C)C)c2c1C(=O)c1ccccc1C2=O`, the half-maximal inhibitory concentration (IC50) worked out at 2150 nM in experiment [2], 11500 nM in [4] and 2000 nM in experiment [5].

As to `O=C(CCN1CCCCC1CO)Nc1ccc(NC(=O)CCN2CCCCC2CO)c2c1C(=O)c1ccccc1C2=O` (centres undefined), the 50% inhibitory concentration (IC50) came out at 20 nM in experiment [2], 270 nM in [4] and 64 nM in [5].

Turning to `C[N+]1(CCC(=O)Nc2ccc(NC(=O)CC[N+]3(C)CCOCC3)c3c2C(=O)c2ccccc2C3=O)CCOCC1`, the half-maximal inhibitory concentration (IC50) amounted to 760 nM in experiment [2], 34500 nM in experiment [6], 8500 nM in [4] and 1650 nM in experiment [5].

With `CN(C)CCC(=O)Nc1ccc2c(c1)C(=O)c1ccc(NC(=O)CCN(C)C)cc1C2=O`, the IC50 in experiment [2] was 2550 nM; in experiment [4], 2900 nM; in experiment [5], 1800 nM.

Regarding `O=C(CCN1CCOCC1)Nc1ccc2c(c1)C(=O)c1ccc(NC(=O)CCN3CCOCC3)cc1C2=O`, the IC50 in experiment [2] was 4800 nM; in experiment [6], greater than 50000 nM; in experiment [4] it was 9000 nM; in experiment [5] it was 20000 nM.

For the molecule `C[N+]1(CCC(=O)Nc2ccc3c(c2)C(=O)c2ccc(NC(=O)CC[N+]4(C)CCCCC4CO)cc2C3=O)CCCCC1CO` (centres undefined), the results for the IC50 in experiment [2], in experiment [4] and in [5] were 1250 nM, 1800 nM and 2300 nM, respectively.

Take `CCC[N+](C)(CCC)CCC(=O)Nc1ccc(NC(=O)CC[N+](C)(CCC)CCC)c2c1C(=O)c1ccccc1C2=O`: the figures for the IC50 in [2], in [4] and in experiment [5] were 1400 nM, 16000 nM and 4450 nM, respectively.

Turning to `O=C(CN1CCOCC1)Nc1ccc2c(c1)C(=O)c1ccc(NC(=O)CN3CCOCC3)cc1C2=O`, the IC50 is 5900 nM in [2], greater than 50000 nM in experiment [6], 4500 nM in experiment [4] and 4150 nM in experiment [5].

`O=C(CCN1CCCCC1)Nc1ccc2c(c1)C(=O)c1ccc(NC(=O)CCN3CCCCC3)cc1C2=O`: the 50% inhibitory concentration (IC50) stood at 1300 nM in [2], 4500 nM in experiment [6], 4000 nM in experiment [4] and 5900 nM in [5].

As for `C[N+]1(CCC(=O)Nc2ccc(NC(=O)CC[N+]3(C)CCCCC3CO)c3c2C(=O)c2ccccc2C3=O)CCCCC1CO` (centres undefined), the 50% inhibitory concentration (IC50) in [2] was determined as 380 nM; in [6], 9400 nM; in experiment [4], 1500 nM; in experiment [5], 540 nM.

Take `C[N+]1(CCC(=O)Nc2ccc3c(c2)C(=O)c2ccc(NC(=O)CC[N+]4(C)CCCCC4)cc2C3=O)CCCCC1`: the half-maximal inhibitory concentration (IC50) was less than 1000 nM in experiment [2], 2200 nM in experiment [4] and 1850 nM in experiment [5].

For the molecule `C[N+](C)(C)CCC(=O)Nc1ccc2c(c1)C(=O)c1ccc(NC(=O)CC[N+](C)(C)C)cc1C2=O`, the half-inhibitory concentration (IC50) amounted to 2250 nM in [2], 17300 nM in [6], 4400 nM in experiment [4] and 1900 nM in [5].

For `O=C(CCN1CCCCC1CO)Nc1ccc2c(c1)C(=O)c1ccc(NC(=O)CCN3CCCCC3CO)cc1C2=O` (centres undefined), the results for the IC50 in [2], in experiment [4] and in experiment [5] were 2450 nM, 2400 nM and 14500 nM, respectively.

As to `O=C(CCN1CCOCC1)Nc1ccc(NC(=O)CCN2CCOCC2)c2c1C(=O)c1ccccc1C2=O`, the IC50 came out at 3700 nM in experiment [2], 33500 nM in experiment [6], 21000 nM in [4] and 1950 nM in experiment [5].

As for `CCCN(CCC)CCC(=O)Nc1ccc2c(c1)C(=O)c1ccc(NC(=O)CCN(CCC)CCC)cc1C2=O`, the IC50 in [2] was 380 nM; in experiment [6] it was greater than 50000 nM; in [4], 2400 nM; in experiment [5], 1400 nM.

In experiment [7], `Nc1nc2c(ncn2[C@H]2CC[C@@H](COP(=O)(O)OP(=O)(O)OP(=O)(O)O)O2)c(=O)[nH]1` [DIDEOXY GUANOSINE TRIPHOSPHATE] came in with an IC50 of 8600 nM.

For the molecule `O=C(CN1CCCCC1)Nc1ccc2c(c1)C(=O)c1ccc(NC(=O)CN3CCCCC3)cc1C2=O`, the IC50 in experiment [2] was 1650 nM; in [6], greater than 50000 nM; in [4], 5000 nM; in experiment [5] it was 5050 nM.

Consider `C[N+]1(CCC(=O)Nc2ccc3c(c2)C(=O)c2ccc(NC(=O)CC[N+]4(C)CCOCC4)cc2C3=O)CCOCC1`, for which the IC50 is 1900 nM in [2], 3000 nM in experiment [4] and 1700 nM in experiment [5].

For the molecule `COc1cccc2c1C(=O)c1c(O)c3c(c(O)c1C2=O)C[C@@](O)(C(=O)CO)C[C@@H]3O[C@H]1C[C@H](N)[C@H](O)[C@H](C)O1` [DOXORUBICIN], the inhibition result in [8] was “Weak activity”. For the same molecule, the IC50 in [2] was found to be 9.6 nM; in experiment [4], 78 nM; in [5], 6.3 nM. The inhibition entry in experiment [3] was “Active”.

As to `O=C(CCN1CCCCC1)Nc1ccc(NC(=O)CCN2CCCCC2)c2c1C(=O)c1ccccc1C2=O`, the IC50 in [2] was determined as 290 nM; in [4], 2400 nM; in [5], 260 nM.

For `CCCN(CCC)CCC(=O)Nc1ccc(NC(=O)CCN(CCC)CCC)c2c1C(=O)c1ccccc1C2=O`, the Taq inhibition entry in experiment [9] and in [10] was “inactive” each time. Further, the half-maximal inhibitory concentration (IC50) in experiment [2] was found to be 130 nM; in [6], 50000 nM; in experiment [4], 4500 nM; in experiment [5] it was 480 nM.

For the molecule `C[N+]1(CC(=O)Nc2ccc3c(c2)C(=O)c2ccc(NC(=O)C[N+]4(C)CCCCC4)cc2C3=O)CCCCC1`, the IC50 in [2] is 6500 nM; in experiment [4], 9000 nM; in experiment [5], 4300 nM.

`C[N+]1(CC(=O)Nc2ccc3c(c2)C(=O)c2ccc(NC(=O)C[N+]4(C)CCOCC4)cc2C3=O)CCOCC1`: the IC50 in experiment [2] turned out to be 13000 nM; in experiment [4], 45500 nM; in [5] it was 18000 nM.

Take `O=C1c2c(O)ccc(O)c2C(=O)c2c(NCCNCCO)ccc(NCCNCCO)c21`: the inhibition result in experiment [1] and in experiment [3] was “Weak inhibition” throughout.

`O=C(CCN1CCN(CCO)CC1)Nc1ccc2c(c1)C(=O)c1ccc(NC(=O)CCN3CCN(CCO)CC3)cc1C2=O`: the IC50 is 11000 nM in experiment [2], 16500 nM in experiment [6], 7000 nM in experiment [4] and 7900 nM in experiment [5].

As to `C[N+]1(CCC(=O)Nc2ccc(NC(=O)CC[N+]3(C)CCCCC3)c3c2C(=O)c2ccccc2C3=O)CCCCC1`, the IC50 in [2] was determined as 1750 nM; in experiment [6] it was 11100 nM; in experiment [4] it was 32500 nM; in [5], 4300 nM.

Regarding `CCC[N+](C)(CCC)CCC(=O)Nc1ccc2c(c1)C(=O)c1ccc(NC(=O)CC[N+](C)(CCC)CCC)cc1C2=O`, the results for the 50% inhibitory concentration (IC50) in experiment [2], in experiment [4] and in experiment [5] were 500 nM, 2000 nM and 680 nM, respectively.

Source of the values: ChEMBL document CHEMBL1131065, “1,4- and 2,6-disubstituted amidoanthracene-9,10-dione derivatives as inhibitors of human telomerase” (J Med Chem, 1998).
